# The source made the active and inactive calls. The calls are words filed in the database; no cut-off is given here.
# Tests used:
# Type in all cases: cell-based
# [1] = target: Histone-lysine N-methyltransferase EZH2 (Homo sapiens) (UniProt Q15910); assay: Inhibition of EZH2 in human HeLa cells assessed as effect on IRF1 mRNA level after 6 hrs by RT-PCR analysis in presence of IFN-gamma
# Method in brief: (§1)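 Cells were treated for two four-day cycles with 2 μM GSK343 or UNC1999, then left untreated or stimulated with human IFNγ for 6 h. mRNA was measured by reverse transcription quantitative PCR and normalized to β-actin. Three biological replicates were run per treatment group.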
# [2] = target: Histone-lysine N-methyltransferase EZH2 (Homo sapiens) (UniProt Q15910); assay: Inhibition of EZH2 in human A549 cells assessed as effect on PITX2 mRNA level after 6 hrs by RT-PCR analysis in presence of IFN-gamma; method in brief: as §1
# [3] = target: Histone-lysine N-methyltransferase EZH2 (Homo sapiens) (UniProt Q15910); assay: Inhibition of EZH2 in human MCF7 cells assessed as effect on PITX2 mRNA level after 6 hrs by RT-PCR analysis
# Method in brief: (§2)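 Cells pretreated for two 4-day cycles with 2 µM GSK343 or UNC1999, then left unstimulated or given human IFNγ for 6 h. RNA reverse-transcribed and measured by quantitative PCR, normalized to β-actin. Three biological replicates per treatment group.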
# [4] = target: Histone-lysine N-methyltransferase EZH2 (Homo sapiens) (UniProt Q15910); assay: Inhibition of EZH2 in human A549 cells assessed as effect on HPRT mRNA level after 6 hrs by RT-PCR analysis; method in brief: as §1
# [5] = target: Histone-lysine N-methyltransferase EZH2 (Homo sapiens) (UniProt Q15910); assay: Inhibition of EZH2 in human HeLa cells assessed as decrease in H3K27me3 levels at 2 uM after 6 hrs by Western blot analysis
# [6] = target: Histone-lysine N-methyltransferase EZH2 (Homo sapiens) (UniProt Q15910); assay: Inhibition of EZH2 in human ASPC1 cells assessed as effect on HPRT mRNA level after 6 hrs by RT-PCR analysis; method in brief: as §1
# [7] = target: Histone-lysine N-methyltransferase EZH2 (Homo sapiens) (UniProt Q15910); assay: Inhibition of EZH2 in human A549 cells assessed as effect on IRF1 mRNA level after 6 hrs by RT-PCR analysis; method in brief: as §1
# [8] = target: Histone-lysine N-methyltransferase EZH2 (Homo sapiens) (UniProt Q15910); assay: Inhibition of EZH2 in human A549 cells assessed as decrease in H3K27me3 levels at 2 uM after 6 hrs by Western blot analysis
# [9] = target: Histone-lysine N-methyltransferase EZH2 (Homo sapiens) (UniProt Q15910); assay: Inhibition of EZH2 in human HeLa cells assessed as effect on PITX2 mRNA level after 6 hrs by RT-PCR analysis; method in brief: as §1
# [10] = target: Histone-lysine N-methyltransferase EZH2 (Homo sapiens) (UniProt Q15910); assay: Inhibition of EZH2 in human HeLa cells assessed as effect on IRF1 mRNA level after 6 hrs by RT-PCR analysis; method in brief: as §1
# [11] = target: Histone-lysine N-methyltransferase EZH2 (Homo sapiens) (UniProt Q15910); assay: Inhibition of EZH2 in human A549 cells assessed as effect on PITX2 mRNA level after 6 hrs by RT-PCR analysis; method in brief: as §1
# [12] = target: Histone-lysine N-methyltransferase EZH2 (Homo sapiens) (UniProt Q15910); assay: Inhibition of EZH2 in human MCF7 cells assessed as effect on HPRT mRNA level after 6 hrs by RT-PCR analysis; method in brief: as §1
# [13] = target: Histone-lysine N-methyltransferase EZH2 (Homo sapiens) (UniProt Q15910); assay: Inhibition of EZH2 in human MCF7 cells assessed as effect on HPRT mRNA level after 6 hrs by RT-PCR analysis in presence of IFN-gamma; method in brief: as §1
# [14] = target: Histone-lysine N-methyltransferase EZH2 (Homo sapiens) (UniProt Q15910); assay: Inhibition of EZH2 in human ASPC1 cells assessed as effect on IRF1 mRNA level after 6 hrs by RT-PCR analysis in presence of IFN-gamma; method in brief: as §1
# [15] = target: Histone-lysine N-methyltransferase EZH2 (Homo sapiens) (UniProt Q15910); assay: Inhibition of EZH2 in human MCF7 cells assessed as decrease in H3K27me3 levels at 2 uM after 6 hrs by Western blot analysis
# [16] = target: Histone-lysine N-methyltransferase EZH2 (Homo sapiens) (UniProt Q15910); assay: Inhibition of EZH2 in human AsPC1 cells assessed as decrease in H3K27me3 levels at 2 uM after 6 hrs by Western blot analysis
# [17] = target: Histone-lysine N-methyltransferase EZH2 (Homo sapiens) (UniProt Q15910); assay: Inhibition of EZH2 in human A549 cells assessed as effect on IRF1 mRNA level after 6 hrs by RT-PCR analysis in presence of IFN-gamma; method in brief: as §1
# [18] = target: Histone-lysine N-methyltransferase EZH2 (Homo sapiens) (UniProt Q15910); assay: Inhibition of EZH2 in human MCF7 cells assessed as effect on IRF1 mRNA level after 6 hrs by RT-PCR analysis; method in brief: as §1
# [19] = target: Histone-lysine N-methyltransferase EZH2 (Homo sapiens) (UniProt Q15910); assay: Inhibition of EZH2 in human A549 cells assessed as effect on HPRT mRNA level after 6 hrs by RT-PCR analysis in presence of IFN-gamma; method in brief: as §1
# [20] = target: Histone-lysine N-methyltransferase EZH2 (Homo sapiens) (UniProt Q15910); assay: Inhibition of EZH2 in human HeLa cells assessed as effect on HPRT mRNA level after 6 hrs by RT-PCR analysis in presence of IFN-gamma; method in brief: as §1
# [21] = target: Histone-lysine N-methyltransferase EZH2 (Homo sapiens) (UniProt Q15910); assay: Inhibition of EZH2 in human HeLa cells assessed as effect on HPRT mRNA level after 6 hrs by RT-PCR analysis; method in brief: as §1
# [22] = target: Histone-lysine N-methyltransferase EZH2 (Homo sapiens) (UniProt Q15910); assay: Inhibition of EZH2 in human HeLa cells assessed as effect on PITX2 mRNA level after 6 hrs by RT-PCR analysis in presence of IFN-gamma; method in brief: as §1
# [23] = target: Histone-lysine N-methyltransferase EZH2 (Homo sapiens) (UniProt Q15910); assay: Inhibition of EZH2 in human ASPC1 cells assessed as effect on IRF1 mRNA level after 6 hrs by RT-PCR analysis; method in brief: as §1
# [24] = target: Histone-lysine N-methyltransferase EZH2 (Homo sapiens) (UniProt Q15910); assay: Inhibition of EZH2 in human MCF7 cells assessed as effect on IRF1 mRNA level after 6 hrs by RT-PCR analysis in presence of IFN-gamma; method in brief: as §2
# [25] = target: Histone-lysine N-methyltransferase EZH2 (Homo sapiens) (UniProt Q15910); assay: Inhibition of EZH2 in human ASPC1 cells assessed as effect on PITX2 mRNA level after 6 hrs by RT-PCR analysis in presence of IFN-gamma; method in brief: as §1
# [26] = target: Histone-lysine N-methyltransferase EZH2 (Homo sapiens) (UniProt Q15910); assay: Inhibition of EZH2 in human ASPC1 cells assessed as effect on HPRT mRNA level after 6 hrs by RT-PCR analysis in presence of IFN-gamma; method in brief: as §1
# [27] = target: Histone-lysine N-methyltransferase EZH2 (Homo sapiens) (UniProt Q15910); assay: Inhibition of EZH2 in human MCF7 cells assessed as effect on PITX2 mRNA level after 6 hrs by RT-PCR analysis in presence of IFN-gamma; method in brief: as §2
# [28] = target: Histone-lysine N-methyltransferase EZH2 (Homo sapiens) (UniProt Q15910); assay: Inhibition of EZH2 in human ASPC1 cells assessed as effect on PITX2 mRNA level after 6 hrs by RT-PCR analysis; method in brief: as §1
# Histone-lysine N-methyltransferase EZH2 (Homo sapiens), sequence (Q15910 whole entry, looked up): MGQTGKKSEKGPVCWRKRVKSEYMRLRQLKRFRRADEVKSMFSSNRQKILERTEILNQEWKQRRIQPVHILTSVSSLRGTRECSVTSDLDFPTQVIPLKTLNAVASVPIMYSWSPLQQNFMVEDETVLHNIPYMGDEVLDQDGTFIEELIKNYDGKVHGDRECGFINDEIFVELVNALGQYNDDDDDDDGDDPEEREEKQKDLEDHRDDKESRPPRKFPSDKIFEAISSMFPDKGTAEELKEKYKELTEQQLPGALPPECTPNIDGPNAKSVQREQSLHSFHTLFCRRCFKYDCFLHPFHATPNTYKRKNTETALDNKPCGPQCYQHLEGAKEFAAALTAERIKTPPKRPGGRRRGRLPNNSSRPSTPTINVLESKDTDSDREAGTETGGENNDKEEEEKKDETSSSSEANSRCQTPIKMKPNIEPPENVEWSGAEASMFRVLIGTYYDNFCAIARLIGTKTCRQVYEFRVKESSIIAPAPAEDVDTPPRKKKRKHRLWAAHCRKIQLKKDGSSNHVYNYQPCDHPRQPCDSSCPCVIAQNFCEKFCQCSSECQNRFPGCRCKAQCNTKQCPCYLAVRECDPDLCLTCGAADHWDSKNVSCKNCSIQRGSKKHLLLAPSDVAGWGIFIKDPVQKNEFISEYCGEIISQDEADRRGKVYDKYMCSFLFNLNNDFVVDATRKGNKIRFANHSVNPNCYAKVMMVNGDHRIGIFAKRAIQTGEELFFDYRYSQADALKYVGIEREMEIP
smiles,measurement,setting,value
CCCc1cc(C)[nH]c(=O)c1CNC(=O)c1cc(-c2ccnc(N3CCN(C)CC3)c2)cc2c1cnn2C(C)C,inhibition,[1],inactive
same,inhibition,[2],inactive
same,inhibition,[3],inactive
same,inhibition,[4],inactive
same,inhibition,[5],Active
same,inhibition,[6],inactive
same,inhibition,[7],inactive
same,inhibition,[8],Active
same,inhibition,[9],inactive
same,inhibition,[10],inactive
same,inhibition,[11],inactive
same,inhibition,[12],inactive
same,inhibition,[13],inactive
same,inhibition,[14],inactive
same,inhibition,[15],Active
same,inhibition,[16],Active
same,inhibition,[17],inactive
same,inhibition,[18],inactive
same,inhibition,[19],inactive
same,inhibition,[20],inactive
same,inhibition,[21],inactive
same,inhibition,[22],inactive
same,inhibition,[23],inactive
same,inhibition,[24],inactive
same,inhibition,[25],inactive
same,inhibition,[26],inactive
same,inhibition,[27],inactive
same,inhibition,[28],inactive
